Starred links: 1 amine or outer side, 2 acyl side, 3 side chain; linkers in the order of their positions; H or OH if unused. Non-standard residues stand in square brackets, D forms with d. Residues, ends and D or L forms follow the SMILES beside them. *: point of attachment. Sta = CC(C)C[C@H](N)[C@@H](O)CC(=O)O; tBuAla = CC(C)(C)C[C@H](N)C(=O)O; NMeL = CN[C@@H](CC(C)C)C(=O)O; Chg = N[C@H](C(=O)O)C1CCCCC1; Phg = N[C@H](C(=O)O)c1ccccc1; Tle = CC(C)(C)[C@H](N)C(=O)O; NMeS = CN[C@@H](CO)C(=O)O; hSer = N[C@@H](CCO)C(=O)O; Nva = CCC[C@H](N)C(=O)O; Abu = CC[C@H](N)C(=O)O; Aib = CC(C)(N)C(=O)O; CO = O=C([*:1])[*:2]; Bz = O=C(c1ccccc1)*; NHPh = c1ccc(N*)cc1; Bn = c1ccc(C*)cc1

Test system in the first assay: not listed separately
Put plainly: Compound (30 mM) was tested in vitro for inhibitory potency against Fas-associated phosphatase-1 binding from HFAP-10cDNA subcloned into the bluescript vector pSK-II(Stratagene). The following applies: in the assay text read “30 µM” for “30 mM”. In a few lines:
(§1)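 ³⁵S-labeled protein incubated 16 h at 4 °C with peptide and GST-Fas immobilized on beads, in pH 8.0 Tris/NaCl buffer with DTT, EDTA, 1.1% NP-40 and protease inhibitors. After four washes, bead-bound radioactivity was counted by scintillation. Specific binding is Fas binding minus FasΔ15 binding. % inhibition = 100 − (specific binding with peptide / without peptide × 100).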
The term inhibition denotes the drop in the measured response relative to a control, in per cent. `CC(=O)N[C@@H](CO)C(=O)N[C@@H](Cc1ccc(Oc2ccc(OC(C)=O)cc2)cc1)C(=O)N[C@H](C(=O)O)C(C)C`: the inhibition came out at 46.7%. As to `CC(=O)N[C@@H](CO)C(=O)N[C@H](C(=O)N[C@H](C(=O)O)C(C)C)C(C)(C)C` (Ac-Ser-[Tle]-Val-OH), the inhibition stood at 54.6%.

On to `CC(=O)N[C@@H](CO)C(=O)N[C@@H](CC(C)C)[C@@H](O)C(=O)N[C@H](C(=O)O)C(C)C`, for which the inhibition came to 4.9%. For the molecule `CC(=O)N[C@@H](CO)C(=O)NCCC(=O)N[C@H](C(=O)O)C(C)C`, the inhibition came out at 13.6%. As to `CC(=O)N[C@@H](CO)C(=O)N[C@@H](CC(C)C)C(=O)N[C@H](C(=O)O)C(C)C`, the inhibition stood at 31.1%. Still for that read-out and setting: under `CC[C@H](NC(=O)[C@H](CO)NC(C)=O)C(=O)N[C@H](C(=O)O)C(C)C` (Ac-Ser-[Abu]-Val-OH) stands 21.1%.

On to `CC(=O)N[C@@H](CO)C(=O)N[C@H](C(=O)N[C@H](C(=O)O)C(C)C)C1CCCCC1` (Ac-Ser-[Chg]-Val-OH), for which the inhibition turned out to be 34.7%. On the same count and under the same terms, under `CCC[C@H](NC(=O)[C@H](CO)NC(C)=O)C(=O)N[C@H](C(=O)O)C(C)C` (Ac-Ser-[Nva]-Val-OH) stands 6%; under `CC(=O)N[C@@H](CO)C(=O)N[C@H](C(=O)N[C@H](C(=O)O)C(C)C)c1ccccc1` (Ac-Ser-[Phg]-Val-OH), 18.5%.

Test system in a further assay: not listed separately
Put plainly: Compound (50 mM) was tested in vitro for inhibitory potency against Fas-associated phosphatase-1 binding from HFAP-10cDNA subcloned into the bluescript vector pSK-II(Stratagene).
Settings: not given
An outline of the steps:
as §1
Take `CC(=O)N1C[C@@H](O)C[C@H]1C(=O)N[C@@H](CC(C)C)C(=O)N[C@H](C(=O)O)C(C)C`: the inhibition is 9.6%.

Consider `CC(=O)N1C[C@H](O)C[C@H]1C(=O)N[C@@H](CC(C)C)C(=O)N[C@H](C(=O)O)C(C)C`, for which the inhibition was found to be 2.4%. In the case of `CC(=O)N[C@@H](CO)C(=O)N[C@@H](CC(C)C)C(=O)N[C@H](C(=O)O)C(C)(C)C` (Ac-Ser-Leu-[Tle]-OH), the inhibition turned out to be 7.2%. The same measure, in the same setting: under `CCC[C@H](NC(=O)[C@H](CC(C)C)NC(=O)[C@H](CO)NC(C)=O)C(=O)O` (Ac-Ser-Leu-[Nva]-OH) stands 16.6%; under `CC(=O)N[C@@H](CO)C(=O)N[C@@H](CC(C)C)C(=O)N[C@@H](CC(C)(C)C)C(=O)O` (Ac-Ser-Leu-[tBuAla]-OH), 10.1%; under `CC(=O)N[C@@H](CO)C(=O)N[C@@H](CC(C)C)C(=O)N[C@H](C(=O)O)C(C)C`, 44.3%. On the same count and under the same terms, under `CC[C@H](NC(=O)[C@H](CC(C)C)NC(=O)[C@H](CO)NC(C)=O)C(=O)O` (Ac-Ser-Leu-[Abu]-OH) stands 18.7%; under `CC(=O)N[C@@H](CCO)C(=O)N[C@@H](CC(C)C)C(=O)N[C@H](C(=O)O)C(C)C` (Ac-[hSer]-Leu-Val-OH), 13.3%; under `CC(=O)N[C@@H](CC(C)C)[C@@H](O)CC(=O)N[C@@H](CC(C)C)C(=O)N[C@H](C(=O)O)C(C)C` (Ac-[Sta]-Leu-Val-OH), 9.9%.

Take `CC(=O)N[C@@H](CO)C(=O)N[C@@H](CC(C)C)C(=O)N[C@H](C(=O)O)C1CCCCC1` (Ac-Ser-Leu-[Chg]-OH): the inhibition amounted to 7.7%.

Test system in the next assay: not listed separately
Put plainly: Compound (100 mM) was tested in vitro for inhibitory potency against Fas-associated phosphatase-1 binding from HFAP-10cDNA subcloned into the bluescript vector pSK-II(Stratagene).
Settings: not given
In a few lines:
as §1
Take `CC(=O)N[C@@H](COC(C)=O)C(=O)N[C@@H](CC(C)C)C(=O)N[C@H](C(=O)O)C(C)C` (Ac-Ser(Ac)-Leu-Val-OH): the inhibition turned out to be 47.9%. On the same count and under the same terms, under `CC(=O)N[C@@H](CO)C(=O)N[C@@H](CC(C)C)C(=O)N[C@H](C(=O)O)C(C)C` stands 87.6%; under `CC(=O)N[C@@H](COC(=O)c1ccccc1)C(=O)N[C@@H](CC(C)C)C(=O)N[C@H](C(=O)O)C(C)C` (Ac-Ser(Bz)-Leu-Val-OH), 36.2%; under `CC(=O)N[C@@H](COCc1ccccc1)C(=O)N[C@@H](CC(C)C)C(=O)N[C@H](C(=O)O)C(C)C` (Ac-Ser(Bn)-Leu-Val-OH), 10.4%.

Test system in another assay: not listed separately
Put plainly: Compound (10 mM) was tested in vitro for inhibitory potency against Fas-associated phosphatase-1 binding from HFAP-10cDNA subcloned into the bluescript vector pSK-II(Stratagene). The following applies: in the assay text read “10 uM” for “10 mM”. In a few lines: as §1
Consider `CC(C)C[C@H](NC(=O)[C@H](CO)NC(=O)Nc1cccc(C(=O)[C@@H](N)CCC(=O)O)c1)C(=O)N[C@H](C(=O)O)C(C)C`, for which the inhibition was 76.8%. Still for that read-out and setting: under `CC(C)C[C@H](NC(=O)[C@H](CO)NC(=O)Nc1ccc(C(=O)[C@@H](N)CCC(=O)O)cc1)C(=O)N[C@H](C(=O)O)C(C)C` stands 66.6%. Still for that read-out and setting: with `CC(C)C[C@H](NC(=O)[C@H](CO)NC(=O)NC1CCCCC1)C(=O)N[C@H](C(=O)O)C(C)C` the figure was 29.1%; with `CC(C)C[C@H](NC(=O)[C@H](CO)NC(=O)c1ccccc1)C(=O)N[C@H](C(=O)O)C(C)C` (Bz-Ser-Leu-Val-OH), 28%; with `CC(C)C[C@H](NC(=O)[C@H](CO)NC(=O)Nc1ccccc1)C(=O)N[C@H](C(=O)O)C(C)C` ({NHPh-CO}-Ser-Leu-Val-OH), 51.5%. The same measure, in the same setting: under `CC[C@@H](C)[C@H](NC(=O)[C@H](CCC(=O)O)NC(C)=O)C(=O)N[C@@H](CCC(N)=O)C(=O)N[C@@H](CO)C(=O)N[C@@H](CC(C)C)C(=O)N[C@H](C(=O)O)C(C)C` stands 29.6%; under `CC(C)C[C@H](NC(=O)[C@H](CO)NC(=O)C1CCCCC1)C(=O)N[C@H](C(=O)O)C(C)C`, 16%; under `CC(C)C[C@H](NC(=O)[C@H](CO)NC(=O)Nc1ccccc1C(=O)[C@@H](N)CCC(=O)O)C(=O)N[C@H](C(=O)O)C(C)C`, 47.8%.

The next assay deals with Tyrosine-protein phosphatase non-receptor type 13 (Homo sapiens) (UniProt Q12923). Put plainly: In vitro inhibition of Fas-associated phosphatase-1 binding from HFAP-10cDNA subcloned into bluescript vector. The following applies: concentration not given here. Also noted: concentration or dose not given beside the values. An outline of the steps: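 35S-labeled FAP-1 incubated 16 h at 4 °C with peptide and GST-Fas fusion protein on glutathione beads in 150 mM NaCl, 50 mM Tris pH 8.0, 5 mM DTT, 2 mM EDTA, 1.1% NP-40, protease inhibitors. After four washes, bead-bound radioactivity counted by scintillation. Specific binding is Fas minus Fas∆15 binding. % inhibition = 100 − (specific binding with peptide / without peptide × 100).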
Tyrosine-protein phosphatase non-receptor type 13 (Homo sapiens), sequence (Q12923 whole entry, the tested form may be a part): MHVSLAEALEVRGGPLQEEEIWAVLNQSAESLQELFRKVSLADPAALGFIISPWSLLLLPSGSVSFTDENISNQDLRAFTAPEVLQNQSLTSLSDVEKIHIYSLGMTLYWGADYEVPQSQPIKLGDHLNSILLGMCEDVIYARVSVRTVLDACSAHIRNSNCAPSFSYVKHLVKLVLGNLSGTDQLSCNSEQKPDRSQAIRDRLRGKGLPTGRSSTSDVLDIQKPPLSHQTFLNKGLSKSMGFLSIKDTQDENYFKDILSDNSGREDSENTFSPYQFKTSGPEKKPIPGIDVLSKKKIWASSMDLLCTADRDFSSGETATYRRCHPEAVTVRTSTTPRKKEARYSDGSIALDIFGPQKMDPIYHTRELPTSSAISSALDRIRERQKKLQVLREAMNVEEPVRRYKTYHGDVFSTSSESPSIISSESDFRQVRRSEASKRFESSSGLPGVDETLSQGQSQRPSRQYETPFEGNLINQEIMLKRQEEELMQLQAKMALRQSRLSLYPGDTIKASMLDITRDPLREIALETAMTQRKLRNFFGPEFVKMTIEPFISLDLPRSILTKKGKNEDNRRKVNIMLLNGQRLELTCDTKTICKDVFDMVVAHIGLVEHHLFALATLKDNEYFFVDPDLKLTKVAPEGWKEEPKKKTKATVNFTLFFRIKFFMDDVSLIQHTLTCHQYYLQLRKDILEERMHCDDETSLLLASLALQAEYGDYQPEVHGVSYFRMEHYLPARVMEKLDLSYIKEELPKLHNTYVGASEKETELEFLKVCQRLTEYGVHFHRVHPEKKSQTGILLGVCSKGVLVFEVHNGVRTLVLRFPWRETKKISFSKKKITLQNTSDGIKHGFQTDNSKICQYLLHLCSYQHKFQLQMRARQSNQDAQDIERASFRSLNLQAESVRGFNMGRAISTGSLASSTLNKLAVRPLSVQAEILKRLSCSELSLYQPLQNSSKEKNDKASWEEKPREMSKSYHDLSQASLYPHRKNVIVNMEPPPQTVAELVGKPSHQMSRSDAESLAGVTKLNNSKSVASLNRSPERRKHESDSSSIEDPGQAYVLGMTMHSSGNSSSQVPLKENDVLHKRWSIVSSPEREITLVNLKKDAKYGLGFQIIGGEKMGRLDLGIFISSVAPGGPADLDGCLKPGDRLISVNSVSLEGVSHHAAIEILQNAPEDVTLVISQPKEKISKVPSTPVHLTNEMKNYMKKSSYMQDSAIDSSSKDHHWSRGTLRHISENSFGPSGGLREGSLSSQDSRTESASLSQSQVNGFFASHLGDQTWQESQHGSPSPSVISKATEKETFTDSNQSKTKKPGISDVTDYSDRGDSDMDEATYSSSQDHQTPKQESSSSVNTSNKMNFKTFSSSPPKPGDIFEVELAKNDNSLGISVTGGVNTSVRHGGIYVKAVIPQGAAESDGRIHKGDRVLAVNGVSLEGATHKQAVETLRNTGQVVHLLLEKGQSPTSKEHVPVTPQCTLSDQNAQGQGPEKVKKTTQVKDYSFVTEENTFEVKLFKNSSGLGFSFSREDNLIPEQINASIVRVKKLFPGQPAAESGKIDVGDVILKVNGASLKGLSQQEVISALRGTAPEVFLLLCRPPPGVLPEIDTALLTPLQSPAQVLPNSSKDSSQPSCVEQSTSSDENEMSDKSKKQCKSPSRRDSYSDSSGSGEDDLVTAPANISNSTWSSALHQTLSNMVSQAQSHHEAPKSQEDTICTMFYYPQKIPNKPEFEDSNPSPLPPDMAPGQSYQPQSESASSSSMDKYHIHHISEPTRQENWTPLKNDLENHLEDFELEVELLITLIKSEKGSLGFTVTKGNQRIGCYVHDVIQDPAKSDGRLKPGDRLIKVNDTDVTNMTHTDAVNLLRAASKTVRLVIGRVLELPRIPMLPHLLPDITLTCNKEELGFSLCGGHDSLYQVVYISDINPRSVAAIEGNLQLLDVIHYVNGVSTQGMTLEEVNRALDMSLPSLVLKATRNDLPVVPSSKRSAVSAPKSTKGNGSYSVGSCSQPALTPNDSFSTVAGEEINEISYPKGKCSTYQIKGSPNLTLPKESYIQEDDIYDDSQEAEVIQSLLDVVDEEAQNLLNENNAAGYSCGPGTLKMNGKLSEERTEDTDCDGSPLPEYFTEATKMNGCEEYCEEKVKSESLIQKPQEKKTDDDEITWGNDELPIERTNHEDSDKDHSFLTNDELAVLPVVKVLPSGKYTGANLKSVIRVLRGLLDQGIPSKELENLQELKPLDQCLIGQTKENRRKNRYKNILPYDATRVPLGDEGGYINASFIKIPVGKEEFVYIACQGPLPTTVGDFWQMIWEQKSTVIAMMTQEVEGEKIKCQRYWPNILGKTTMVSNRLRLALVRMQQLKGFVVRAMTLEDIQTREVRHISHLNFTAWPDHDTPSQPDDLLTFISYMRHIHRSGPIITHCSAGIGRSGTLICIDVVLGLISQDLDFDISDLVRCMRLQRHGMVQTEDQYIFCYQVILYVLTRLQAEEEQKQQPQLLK
Turning to `CC(=O)N[C@@H](CO)C(=O)N[C@@H](CC(C)C)C(=O)N[C@@H](C(=O)O)C(C)C`, the inhibition is -6.8%. Turning to `CC(=O)N(C)[C@@H](CO)C(=O)N[C@@H](CC(C)C)C(=O)N[C@H](C(=O)O)C(C)C` (Ac-[NMeS]-Leu-Val-OH), the inhibition amounted to 20.6%. For the molecule `CC(=O)N[C@@H](CO)C(=O)N[C@@H](CC(C)C)C(=O)N[C@H](C(=O)Oc1nn[nH]n1)C(C)C`, the inhibition was found to be 14.4%.

For the molecule `COC(=O)[C@@H](NC(=O)[C@H](CC(C)C)NC(=O)[C@H](CO)NC(C)=O)C(C)C` (Ac-Ser-Leu-Val-OMe), the inhibition is -0.5%. Same read-out and setting: with `CC(=O)N[C@@H](CO)C(=O)N[C@@H](CC(C)C)C(=O)N[C@H](C(=O)O)C(C)C` the figure was 101%; with `CC(=O)N[C@@H](CO)C(=O)Nc1ccc(C(=O)N[C@H](C(=O)O)C(C)C)cc1`, 16.5%; with `CC(=O)N[C@@H](CO)C(=O)N(C)[C@@H](CC(C)C)C(=O)N[C@H](C(=O)O)C(C)C` (Ac-Ser-[NMeL]-Val-OH), 33.4%. Regarding `CC(=O)N[C@@H](CO)C(=O)NC(C)(C)C(=O)N[C@H](C(=O)O)C(C)C` (Ac-Ser-[Aib]-Val-OH), the inhibition was -4%. Still for that read-out and setting: under `CC(=O)N[C@@H](CO)C(=O)N[C@H](CC(C)C)C(=O)N[C@H](C(=O)O)C(C)C` stands 1.2%; under `CC(=O)N[C@H](CO)C(=O)N[C@@H](CC(C)C)C(=O)N[C@H](C(=O)O)C(C)C`, 59.2%; under `CC(=O)N[C@@H](CO)C(=O)Nc1cccc(C(=O)N[C@H](C(=O)O)C(C)C)c1`, 9.5%.

Source of the values: ChEMBL document CHEMBL1132356, “Structural modification of Fas C-terminal tripeptide and its effects on the inhibitory activity of Fas/FAP-1 binding” (J Med Chem, 1999).
